Consider three compounds from ChEMBL document CHEMBL1156163, “(18)F Labeled benzimidazole derivatives as potential radiotracer for positron emission tomography (PET) tumor imaging” (Bioorg Med Chem, 2010).

Each structure is given as a SMILES string.

The test system of data set [1] is Brain. Briefly: Biodistribution in mouse S180 cells xenografted Kunming mouse brain at 10 to 20 uCi, iv after 5 mins by gamma counting. The settings on record: in vivo. Format: ADME, organism-based, CCRF S-180.
Data set [2] concerns Brain. Nature of the data set: Biodistribution in mouse S180 cells xenografted Kunming mouse brain at 10 to 20 uCi, iv after 30 mins by gamma counting. In kind it is ADME, organism-based, CCRF S-180. The settings on record: in vivo, 0.5 h.
Data set [3] can be described thus: Ratio of drug uptake in tumor to brain of mouse S180 cells xenografted Kunming mouse at 10 to 20 uCi, iv after 30 mins by gamma counting. The settings on record: in vivo, 0.5 h. In kind it is ADME, organism-based, CCRF S-180.
A short description of data set [4]: Biodistribution in mouse S180 cells xenografted Kunming mouse tumor at 10 to 20 uCi, iv after 60 mins by gamma counting. In kind it is ADME, organism-based, Neoplasm, CCRF S-180. The settings on record: in vivo, 1 h.
For a further data set, the system named is Muscle tissue. Briefly: Biodistribution in mouse S180 cells xenografted Kunming mouse muscle at 10 to 20 uCi, iv after 30 mins by gamma counting. Format: ADME, organism-based, CCRF S-180. As to conditions: in vivo, 0.5 h.
The test system of data set [5] is Kidney. Briefly: Biodistribution in mouse S180 cells xenografted Kunming mouse kidney at 10 to 20 uCi, iv after 15 mins by gamma counting. In kind it is ADME, organism-based, CCRF S-180. The settings on record: in vivo, 0.25 h.
A short description of data set [6]: Ratio of drug uptake in tumor to blood of mouse S180 cells xenografted Kunming mouse at 10 to 20 uCi, iv after 60 mins by gamma counting. In kind it is ADME, organism-based, CCRF S-180. The settings on record: tumour, 1 h.
Another data set concerns Lung. Nature of the data set: Biodistribution in mouse S180 cells xenografted Kunming mouse lung at 10 to 20 uCi, iv after 5 mins by gamma counting. The settings on record: in vivo. In kind it is ADME, organism-based, CCRF S-180.
A further data set relates to Pancreas. Briefly: Biodistribution in mouse S180 cells xenografted Kunming mouse pancreas at 10 to 20 uCi, iv after 60 mins by gamma counting. The settings on record: in vivo, 1 h. Format: ADME, organism-based, CCRF S-180.
Data set [7] deals with Kidney. Briefly: Biodistribution in mouse S180 cells xenografted Kunming mouse kidney at 10 to 20 uCi, iv after 5 mins by gamma counting. The settings on record: in vivo. Format: ADME, organism-based, CCRF S-180.
A short description of data set [8]: Ratio of drug uptake in tumor to brain of mouse S180 cells xenografted Kunming mouse at 10 to 20 uCi, iv after 15 mins by gamma counting. Format: ADME, organism-based, CCRF S-180. The settings on record: in vivo, 0.25 h.
Data set [9] can be described thus: Ratio of drug uptake in tumor to blood of mouse S180 cells xenografted Kunming mouse at 10 to 20 uCi, iv after 15 mins by gamma counting. In kind it is ADME, organism-based, CCRF S-180. As to conditions: tumour, 0.25 h.
Another data set relates to Blood. Nature of the data set: Biodistribution in mouse S180 cells xenografted Kunming mouse blood at 10 to 20 uCi, iv after 15 mins by gamma counting. In kind it is ADME, organism-based, CCRF S-180. The settings on record: in vivo, 0.25 h.
The nature of data set [10]: Ratio of drug uptake in tumor to brain of mouse S180 cells xenografted Kunming mouse at 10 to 20 uCi, iv after 5 mins by gamma counting. Format: ADME, organism-based, CCRF S-180. As to conditions: in vivo.
The test system of another data set is Heart. Briefly: Biodistribution in mouse S180 cells xenografted Kunming mouse heart at 10 to 20 uCi, iv after 30 mins by gamma counting. In kind it is ADME, organism-based, CCRF S-180. The settings on record: in vivo, 0.5 h.
Data set [11] relates to Kidney. Briefly: Biodistribution in mouse S180 cells xenografted Kunming mouse kidney at 10 to 20 uCi, iv after 120 mins by gamma counting. Format: ADME, organism-based, CCRF S-180. The settings on record: in vivo, 2 h.
The subject of data set [12] is Stomach. Briefly: Biodistribution in mouse S180 cells xenografted Kunming mouse stomach at 10 to 20 uCi, iv after 60 mins by gamma counting. The settings on record: in vivo, 1 h. Format: ADME, organism-based, CCRF S-180. Put shortly:
(§1)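 Female Kunming mice with subcutaneous S180 tumors (5 × 10^6 cells into right front flank, no anesthesia), used 7–14 days after inoculation at 18–22 g. Tracer in saline (10–20 µCi, 100 µL) given by tail vein; mice killed at 5, 15, 30, 60 and 120 min. Tissues excised, blotted, weighed and gamma-counted with decay correction. Reported as %ID/g, mean ± SD, n = 4.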

Data set [13] concerns Stomach. Nature of the data set: Biodistribution in mouse S180 cells xenografted Kunming mouse stomach at 10 to 20 uCi, iv after 15 mins by gamma counting. In kind it is ADME, organism-based, CCRF S-180. As to conditions: in vivo, 0.25 h. Put shortly: as §1
Data set [14] has as its system Stomach. Briefly: Biodistribution in mouse S180 cells xenografted Kunming mouse stomach at 10 to 20 uCi, iv after 30 mins by gamma counting. Format: ADME, organism-based, CCRF S-180. The settings on record: in vivo, 0.5 h. Summed up: as §1
For a further data set, the system named is Plasma. Briefly: Metabolic stability in mouse plasma at 100 to 150 uCi after 3 hrs by HPLC analysis. Format: ADME, cell-free. Put shortly: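 Radiotracer (100–150 µCi, 50 µL) incubated in 0.5 mL mouse plasma for 3 h. Plasma then mixed with 1 mL CH3CN and centrifuged 5 min at 13,200 rpm. Supernatant passed through a C18 Sep-Pak and analysed by HPLC.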

Data set [15] can be described thus: Octanol-water partition coefficient, log P at pH 7.4 after 5 mins. In kind it is physicochemical. Put shortly:
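Shake-flask partition using 2.5 mL n-octanol and 2.5 mL 0.01 M PBS pH 7.4, with 0.01 mL radioactive sample added. Mixed vigorously for 5 min at room temperature, then centrifuged. Radioactivity counted in 0.01 mL of each phase.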

The subject of data set [16] is Stomach. Briefly: Biodistribution in mouse S180 cells xenografted Kunming mouse stomach at 10 to 20 uCi, iv after 5 mins by gamma counting. Format: ADME, organism-based, CCRF S-180. As to conditions: in vivo. Put shortly:
as §1

Data set [17] is described as follows: Ratio of drug uptake in tumor to blood of mouse S180 cells xenografted Kunming mouse at 10 to 20 uCi, iv after 30 mins by gamma counting. In kind it is ADME, organism-based, CCRF S-180. As to conditions: tumour, 0.5 h.
For data set [18], the system named is Stomach. Nature of the data set: Biodistribution in mouse S180 cells xenografted Kunming mouse stomach at 10 to 20 uCi, iv after 120 mins by gamma counting. In kind it is ADME, organism-based, CCRF S-180. The settings on record: in vivo, 2 h. Summed up: as §1

In the case of `OC[C@H]1O[C@@H](O)[C@H]([18F])[C@@H](O)[C@@H]1O` [FLUDEOXYGLUCOSE-F18], the Drug uptake in the data set on Brain [1] is given as 2.4 % ID/g; in the data set with Brain [2], 3.07 % ID/g; in data set [4], 2.16 % ID/g; in the data set on Muscle tissue, 1.07 % ID/g; in the data set on Kidney [5], 1.04 % ID/g; in the data set on Lung, 1.52 % ID/g. For the same compound, the Drug uptake with Pancreas worked out at 0.83 % ID/g; in the data set on Kidney [7], 2.16 % ID/g; in the data set on Blood, 0.46 % ID/g; in the data set on Heart, 2.69 % ID/g; with Kidney [11], 0.25 % ID/g. Moreover, the Ratio in data set [3] amounted to 0.61; in [6] it was 19.47; in data set [8], 0.59; in [9] it was 3.42; in data set [10], 0.53.

Consider `CCCc1nc2c(C)cc(C(=O)O)cc2n1CC[18F]`, for which the Drug uptake was determined as 3.23 % ID/g in the data set with Stomach [12]; 1.03 % ID/g in the data set with Brain [1]; 0.31 % ID/g in the data set on Brain [2]; 4.33 % ID/g in the data set with Stomach [13]; 1.36 % ID/g in data set [4]; 1.17 % ID/g in the data set on Muscle tissue. The Drug uptake turned out to be 13.79 % ID/g with Kidney [5]; 3.87 % ID/g in the data set on Stomach [14]; 8.33 % ID/g in the data set with Lung; 0.67 % ID/g in the data set with Pancreas; 35.9 % ID/g in the data set with Kidney [7]; 2.25 % ID/g in the data set with Blood. In addition, the Drug uptake was 5.52 % ID/g in the data set on Stomach [16], 1.76 % ID/g in the data set with Heart, 1.1 % ID/g in the data set with Kidney [11] and 1.14 % ID/g with Stomach [18]. Also, the Ratio in data set [3] stood at 4.81; in [6], 1.43; in [8], 3.2; in [9] it was 0.63; in [10], 2.21; in [17], 1.09. Moreover, in the data set on Plasma, the Stability result is “Stable”. The logD (usually lipophilicity at a set pH, counting ionised and neutral species) at 5 min in data set [15] is -0.5.

For the compound `N[C@@H](Cc1ccc(OCC[18F])cc1)C(=O)O` [FLORETYROSINE F18], the Drug uptake worked out at 0.99 % ID/g in the data set on Brain [1]; 1.29 % ID/g in the data set on Brain [2]; 2.75 % ID/g in data set [4]; 2.69 % ID/g with Muscle tissue; 6.79 % ID/g with Kidney [5]; 16.8 % ID/g with Lung. In addition, the Drug uptake in the data set with Pancreas was 0.03 % ID/g; with Kidney [7] it was 6.58 % ID/g; in the data set with Blood it was 3.3 % ID/g; with Heart, 3.27 % ID/g; with Kidney [11], 1.29 % ID/g. The Ratio worked out at 2.54 in data set [3]; 1.1 in [6]; 2.43 in [8]; 0.76 in [9]; 2.1 in [10]; 1.02 in data set [17].
